Reference: publication PMC4973383 (Acta Pharmacologica Sinica, 2016)

How the values were obtained:
HCT8/ADR cells [1] = assay: Effect of verapamil; type: cell-based, human; conditions: HCT8/ADR cells pretreated with verapamil 50 μmol/L for 2 h; drug incubation 1 h or 2 h; flow cytometry
HCT8/ADR cells [2] = assay: Intranuclear distribution by confocal microscopy; type: cell-based, human; conditions: 4 h incubation, DAPI counterstain
Method in brief: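 HCT8/ADR cells were seeded at 2×10^4 per well in RPMI-1640 with 10% FBS and grown 24 h. They were incubated 4 h with test nanoparticles or free Dox, washed twice in ice-cold PBS, and fixed in fresh 4% paraformaldehyde for 15 min at room temperature. Nuclei were counterstained with DAPI and imaged by confocal laser scanning microscopy for Dox fluorescence.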

BALB/c-nu nude mice = assay: Preliminary treatment safety in tumor-bearing nude mice; type: in vivo
Method in brief: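 Female BALB/c-nu nude mice aged 3-4 weeks received 1×10^6 HCT8/ADR cells subcutaneously on the back. They were randomised into five groups of six: PBS, test nanoparticles or Dox given peritumorally, and test nanoparticles or Dox given intravenously. Dosing started at about 100 mm³ tumour volume, at 2 mg/kg Dox-equivalent every two days over 22 d. Body weight was monitored. At endpoint, organs were weighed, organ coefficient was taken as organ weight/body weight×100%, and histology was done.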

HCT8 cells = assay: In vitro cytotoxicity, MTT assay; type: cell-based, human; conditions: 48 h, Dox-equivalent concentration
Method in brief: (§1)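 HCT8 and HCT8/ADR cells were grown in RPMI-1640 with 10% FBS, streptomycin and penicillin at 37 °C under 5% CO₂. Cells were seeded at 5×10^3 per well and grown 24 h, then exposed to varying concentrations of test nanoparticles or free Dox for 48 h. MTT (5 mg/mL stock) was added for a further 4 h, then DMSO. Absorbance was read at 490 nm and viability calculated. Run in triplicate.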

HCT8/ADR cells [3] = assay: In vitro cytotoxicity, MTT assay; type: cell-based, human; conditions: 48 h, concentration up to 20 μg/mL
Method in brief: as §1

Compound: COc1cccc2c1C(=O)c1c(O)c3c(c(O)c1C2=O)C[C@@](O)(C(=O)CO)C[C@@H]3O[C@H]1C[C@H](N)[C@H](O)[C@H](C)O1 [Dox, Doxorubicin]
- change of uptake efficiency after verapamil (HCT8/ADR cells [1]): clearly increased uptake efficiency
- Dox-related red fluorescence, intranuclear accumulation (HCT8/ADR cells [2]): hardly observed
- body weight change (BALB/c-nu nude mice; Dox dose 2 mg/kg per two days over 22 d, nude mice bearing HCT8/ADR tumor): remarkable body weight loss
- histological examination of major organs (BALB/c-nu nude mice; at experimental endpoint, 22 d): degeneration and edema and focal cytolysis necrosis in the liver and spleen
- organ coefficient of liver and spleen (BALB/c-nu nude mice; iv, at experimental endpoint, 22 d): reduced markedly
- IC50 (cell proliferation) (HCT8 cells): approximately 1 μg/mL
- antitumor activity (cytotoxicity) (HCT8/ADR cells [3]): ineffective
